Measurements collected from several papers.
ABCB1: ATP-dependent translocase ABCB1 (ABCB1, Homo sapiens, UniProt P08183)

| SMILES | tested on | assay | system | setting | measurement | result |
| --- | --- | --- | --- | --- | --- | --- |
| CC(C)CCC[C@@H](C)[C@H]1CC[C@H]2[C@@H]3CC=C4C[C@@H](OC(=O)CCC(=O)NCCCC[C@H](NC(=O)[C@H]5CCCN5C(=O)[C@H](CCC(=O)O)NC(=O)[C@H](C)NC(=O)[C@@H](NC(=O)C[C@H](O)[C@H](CC(C)C)NC(=O)[C@H](CC(N)=O)NC(=O)[C@@H](NC(=O)[C@H](CCC(=O)O)NC(=O)CNC(=O)[C@@H](CCCCN)NC(=O)CNC(=O)[C@H](CC(C)C)NC(=O)[C@@H]5CCCN5C(=O)[C@@H](CCCCN)NC(=O)[C@H](Cc5ccccc5)NC(=O)[C@H](Cc5ccc(O)cc5)NC(=O)[C@@H]5CCCN5C(=O)[C@@H](N)Cc5ccc(O)cc5)C(C)C)C(C)C)C(N)=O)CC[C@]4(C)[C@H]3CC[C@]12C |  |  | aqueous buffer | pH 6.5 | thermodynamic solubility | > 500 µg/mL |
| COc1ccc(S(=O)(=O)ON=C2C=C(C)C(=O)C(C)=C2)cc1 | LNCaP | cell growth or viability |  |  | CC50 | 3.54 µM |
| O=C(CCCCCCC(=O)Nc1ccc(CC[18F])cc1)NO | LNCaP |  | male nude, tumour | intravenous, 2 h, tumour-bearing | tracer uptake | 1.5 %ID/g |
| CC[C@@H]1CN(C(=O)NCC(F)(F)F)C[C@@H]1c1cnc2cnc3[nH]ccc3n12 |  |  | beagle dog, plasma | oral, 1 mg/kg, single dose | MRT(0-t) | 9.27 h |
| CC1(C)CCC2(CC1)N[C@@H](C(=O)N[C@@H]1CC[C@@H](C(N)=O)OC1)[C@H](c1ccnc(Cl)c1F)[C@]21C(=O)Nc2cc(Cl)ccc21 | ABCB1 |  | Caco-2 | 10 µM, 2 h | efflux ratio | 9.3 |
| Cc1cc(-c2ccc(C(F)(F)F)cn2)[nH]c1C(=O)N[C@@H](CN)c1ncc(CO)s1 | Cf2Th-CCR5 | cell growth or viability, MTS |  | 48 h | CC50 | > 47 µM |
| CCn1cnc2c(=O)[nH]c(N)nc21.NCCNCCN.[Pt+2] | Jurkat | cell growth or viability, WST-1 |  |  | IC50 | > 100 µM |
| C[C@]12CCCN1CC1=NNC(=O)c3cc(F)cc4[nH]c2c1c34 | ABCB1 |  | MDCK-MDR1 | 1 µM | Papp A→B | 24.2 ×10⁻⁶ cm/s |
| CC1(C)CC(NC(=O)C(=O)Nc2ccc(Cl)cc2)CC(C)(C)N1 | Cf2Th-CCR5 | cell growth or viability, MTS |  | 48 h | CC50 | > 60 µM |
